This passage reports EC50, Selectivity ratio and SA results from ChEMBL document CHEMBL1143614, “Structure-activity relationships of the unique and potent agouti-related protein (AGRP)-melanocortin chimeric Tyr-c[beta-Asp-His-DPhe-Arg-Trp-Asn-Ala-Phe-Dpr]-Tyr-NH2 peptide template” (J Med Chem, 2005).

One test concerns the target Melanocortin receptor 3 (Mus musculus, UniProt P33033). Kind of test: Effective concentration for mouse Melanocortin-3 receptor. Summed up:
(§1)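 HEK-293 cells stably expressing the mouse receptor (G418 selection), transiently transfected with a CRE/β-galactosidase reporter. Forskolin (10^-4 M) served as the control. After lysis, ONPG was added at 37° and OD405 was read. Signals were normalized to protein content and forskolin; EC50 came from a nonlinear least-squares fit, duplicate or more independent experiments in quadruplicate.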

The species entered for the next test is Mus musculus. The test can be described thus: Relative effective concentration for Melanocortin-3 and Melanocortin-4 receptors.
Test [1] deals with Melanocyte-stimulating hormone receptor (Mus musculus, UniProt Q01727). Kind of test: Effective concentration for mouse Melanocortin-1 receptor.
Chain of Melanocyte-stimulating hormone receptor (Q01727 whole entry): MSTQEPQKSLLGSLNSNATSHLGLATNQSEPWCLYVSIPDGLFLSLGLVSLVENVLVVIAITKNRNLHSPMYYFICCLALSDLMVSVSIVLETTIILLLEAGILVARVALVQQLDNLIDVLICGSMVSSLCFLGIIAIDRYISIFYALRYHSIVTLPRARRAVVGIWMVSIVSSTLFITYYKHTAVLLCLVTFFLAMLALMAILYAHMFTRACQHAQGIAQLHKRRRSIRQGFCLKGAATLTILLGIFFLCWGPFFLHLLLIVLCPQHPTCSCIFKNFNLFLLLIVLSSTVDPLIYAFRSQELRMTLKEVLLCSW
A further test deals with Melanocortin receptor 4 (Mus musculus, UniProt P56450). Kind of test: Effective concentration for mouse Melanocortin-4 receptor. A digest of the protocol:
as §1

A further test has as its target Melanocortin receptor 5 (Mus musculus, UniProt P41149). Kind of test: Effective concentration for mouse Melanocortin-5 receptor.
The target of test [2] is Melanocortin receptor 3 (Mus musculus) (UniProt P33033). Kind of test: Relative percent of stimulatory activity for mouse Melanocortin-3 receptor at 100 uM. Summed up: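 HEK-293 cells stably expressing mouse melanocortin receptors (G418-selected) were transiently transfected with a CRE/β-galactosidase reporter. 48 h after transfection, cells were stimulated for 6 h with peptide (10^-4 to 10^-12 M) or forskolin (10^-4 M) in DMEM with 0.1 mg/mL BSA and 0.1 mM IBMX. Lysates were incubated with ONPG at 37° and read at OD405. Signals were normalized to relative protein (OD595) and to forskolin response. EC50 came from nonlinear least-squares fits of duplicate experiments in quadruplet or more.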
Chain of Melanocortin receptor 3 (Mus musculus) (P33033 whole entry): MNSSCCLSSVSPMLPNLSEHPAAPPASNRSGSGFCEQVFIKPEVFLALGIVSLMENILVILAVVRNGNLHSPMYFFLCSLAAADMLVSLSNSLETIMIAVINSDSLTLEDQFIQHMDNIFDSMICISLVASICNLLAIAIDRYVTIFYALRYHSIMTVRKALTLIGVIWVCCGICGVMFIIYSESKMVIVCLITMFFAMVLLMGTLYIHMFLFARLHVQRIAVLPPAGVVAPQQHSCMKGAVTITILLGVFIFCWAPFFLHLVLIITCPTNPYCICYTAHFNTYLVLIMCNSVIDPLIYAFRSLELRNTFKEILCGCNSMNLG

The structures appear in SMILES notation. Where a SMILES comes first, the peptide text is derived from it. Bridges are numbered along the chain shown (N, C = ends).

Chain of Melanocortin receptor 4 (P56450 whole entry): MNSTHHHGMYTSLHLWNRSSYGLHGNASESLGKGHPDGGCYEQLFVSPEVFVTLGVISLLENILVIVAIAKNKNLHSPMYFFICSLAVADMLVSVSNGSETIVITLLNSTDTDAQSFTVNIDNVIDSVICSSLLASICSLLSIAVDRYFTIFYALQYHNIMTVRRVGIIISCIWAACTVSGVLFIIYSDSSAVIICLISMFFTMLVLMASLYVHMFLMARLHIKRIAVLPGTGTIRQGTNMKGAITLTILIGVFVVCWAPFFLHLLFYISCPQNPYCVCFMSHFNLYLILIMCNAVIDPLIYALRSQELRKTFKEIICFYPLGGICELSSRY
Chain of Melanocortin receptor 5 (P41149 whole entry): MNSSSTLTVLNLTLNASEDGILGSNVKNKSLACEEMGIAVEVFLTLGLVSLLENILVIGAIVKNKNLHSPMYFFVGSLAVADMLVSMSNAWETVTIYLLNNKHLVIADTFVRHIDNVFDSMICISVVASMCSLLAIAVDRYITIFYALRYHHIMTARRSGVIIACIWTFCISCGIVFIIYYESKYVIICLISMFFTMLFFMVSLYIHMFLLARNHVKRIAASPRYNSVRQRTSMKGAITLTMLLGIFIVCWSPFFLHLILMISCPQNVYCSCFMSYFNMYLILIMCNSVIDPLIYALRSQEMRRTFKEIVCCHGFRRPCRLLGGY
Chain of Melanocortin receptor 3 (P33033 whole entry): as the sequence (P33033 whole entry) above

In turn, `C[C@@H]1NC(=O)[C@H](CC(N)=O)NC(=O)[C@H](Cc2c[nH]c3ccccc23)NC(=O)[C@H](CCCCN)NC(=O)[C@@H](Cc2ccccc2)NC(=O)[C@H](Cc2c[nH]cn2)NC(=O)[C@@H](NC(=O)[C@@H](N)Cc2ccc(O)cc2)CC(=O)N([C@@H](Cc2ccc(O)cc2)C(N)=O)[C@@](C)(C(=O)O)NC(=O)[C@H](Cc2ccccc2)NC1=O` displayed an EC50 at Melanocortin receptor 3 of 30800 nM.

Consider `C[C@@H]1NC(=O)[C@H](CC(N)=O)NC(=O)[C@H](Cc2c[nH]c3ccccc23)NC(=O)[C@H](CCCN=C(N)N)NC(=O)[C@@H](Cc2cccc3ccccc23)NC(=O)[C@H](Cc2c[nH]cn2)NC(=O)[C@@H](NC(=O)[C@@H](N)Cc2ccc(O)cc2)CC(=O)N([C@@H](Cc2ccc(O)cc2)C(N)=O)[C@@](C)(C(=O)O)NC(=O)[C@H](Cc2ccccc2)NC1=O`, for which the Selectivity ratio in the test filed under Mus musculus was 560. This compound showed a 50% effective concentration (EC50) on Melanocortin receptor 3 of 320 nM.

In the case of `C[C@@H]1NC(=O)[C@H](CC(N)=O)NC(=O)[C@H](Cc2c[nH]c3ccccc23)NC(=O)[C@H](C)NC(=O)[C@@H](Cc2ccccc2)NC(=O)[C@H](Cc2c[nH]cn2)NC(=O)[C@@H](NC(=O)[C@@H](N)Cc2ccc(O)cc2)CC(=O)N([C@@H](Cc2ccc(O)cc2)C(N)=O)[C@@](C)(C(=O)O)NC(=O)[C@H](Cc2ccccc2)NC1=O`, in the test filed under Mus musculus, the Selectivity ratio turned out to be 730. On Melanocortin receptor 3, this compound displayed an EC50 of 23800 nM.

For the compound `C[C@@H]1NC(=O)[C@H](CC(N)=O)NC(=O)[C@H](C)NC(=O)[C@H](CCCNC(=N)N)NC(=O)[C@@H](Cc2ccccc2)NC(=O)[C@H](Cc2c[nH]cn2)NC(=O)[C@@H](NC(=O)[C@@H](N)Cc2ccc(O)cc2)CC(=O)NC[C@@H](C(=O)N[C@@H](Cc2ccc(O)cc2)C(N)=O)NC(=O)[C@H](Cc2ccccc2)NC1=O`, the EC50 in test [1] worked out at 350 nM; on Melanocortin receptor 4, 710 nM; at Melanocortin receptor 5 it was 50.1 nM.

Consider `C[C@@H]1NC(=O)[C@H](CC(N)=O)NC(=O)[C@H](Cc2c[nH]c3ccccc23)NC(=O)[C@H](CCCN=C(N)N)NC(=O)[C@@H](Cc2ccccc2)NC(=O)[C@H](Cc2c[nH]cn2)NC(=O)[C@@H](NC(=O)[C@@H](N)Cc2ccc(O)cc2)CC(=O)N([C@@H](Cc2ccc(O)cc2)C(N)=O)[C@@](C)(C(=O)O)NC(=O)[C@@H](Cc2ccccc2)NC1=O`, for which, in the test listed under Mus musculus, the Selectivity ratio was 21. At Melanocortin receptor 3, this compound gave a concentration for a half-maximal effect (EC50) of 14 nM.

Regarding `C[C@@H]1NC(=O)[C@H](CC(N)=O)NC(=O)[C@H](Cc2c[nH]c3ccccc23)NC(=O)[C@H](CCCN=C(N)N)NC(=O)[C@@H](Cc2ccccc2)NC(=O)[C@H](Cc2c[nH]cn2)NC(=O)[C@@H](NC(=O)[C@@H](N)Cc2ccc(O)cc2)CC(=O)N([C@@H](Cc2ccc(O)cc2)C(N)=O)[C@@](C)(C(=O)O)NC(=O)[C@H](Cc2ccccc2)NC1=O`, the 50% effective concentration (EC50) at Melanocortin receptor 3 was 0.97 nM.

`C[C@@H]1NC(=O)[C@H](CC(N)=O)NC(=O)[C@H](Cc2c[nH]c3ccccc23)NC(=O)[C@@H]2CCCN2C(=O)[C@@H](Cc2ccccc2)NC(=O)[C@H](Cc2c[nH]cn2)NC(=O)[C@@H](NC(=O)[C@@H](N)Cc2ccc(O)cc2)CC(=O)N([C@@H](Cc2ccc(O)cc2)C(N)=O)[C@@](C)(C(=O)O)NC(=O)[C@H](Cc2ccccc2)NC1=O` gave an EC50 at Melanocortin receptor 3 of 17300 nM.

As for `C[C@@H]1NC(=O)[C@H](CC(N)=O)NC(=O)[C@H](Cc2c[nH]c3ccccc23)NC(=O)[C@H](CCCN=C(N)N)NC(=O)[C@H](C)NC(=O)[C@H](Cc2c[nH]cn2)NC(=O)[C@@H](NC(=O)[C@@H](N)Cc2ccc(O)cc2)CC(=O)N([C@@H](Cc2ccc(O)cc2)C(N)=O)[C@@](C)(C(=O)O)NC(=O)[C@H](Cc2ccccc2)NC1=O`, the SA in test [2] amounted to 60%.

Regarding `C[C@@H]1NC(=O)[C@H](CC(N)=O)NC(=O)[C@H](Cc2c[nH]c3ccccc23)NC(=O)[C@H](CCCN=C(N)N)NC(=O)[C@@H](Cc2ccccc2)NC(=O)[C@H](C)NC(=O)[C@@H](NC(=O)[C@@H](N)Cc2ccc(O)cc2)CC(=O)N([C@@H](Cc2ccc(O)cc2)C(N)=O)[C@@](C)(C(=O)O)NC(=O)[C@H](Cc2ccccc2)NC1=O`, the Selectivity ratio in the test listed under Mus musculus was found to be 80. In addition, the response at Melanocortin receptor 3 was half-maximal at 29 nM (EC50).

Consider `C[C@@H]1NC(=O)[C@H](CC(N)=O)NC(=O)[C@@H]2Cc3ccccc3CN2C(=O)[C@H](CCCN=C(N)N)NC(=O)[C@@H](Cc2ccccc2)NC(=O)[C@H](Cc2c[nH]cn2)NC(=O)[C@@H](NC(=O)[C@@H](N)Cc2ccc(O)cc2)CC(=O)N([C@@H](Cc2ccc(O)cc2)C(N)=O)[C@@](C)(C(=O)O)NC(=O)[C@H](Cc2ccccc2)NC1=O`, for which, in the test listed under Mus musculus, the Selectivity ratio stood at 13. Besides, a half-maximal effect at Melanocortin receptor 3 (EC50) was put at 3400 nM.

On Melanocortin receptor 3, `C[C@@H]1NC(=O)[C@H](CC(N)=O)NC(=O)[C@H](Cc2c[nH]c3ccccc23)NC(=O)[C@H](CCCN=C(N)N)NC(=O)[C@@H]2CCCN2C(=O)[C@H](Cc2c[nH]cn2)NC(=O)[C@@H](NC(=O)[C@@H](N)Cc2ccc(O)cc2)CC(=O)N([C@@H](Cc2ccc(O)cc2)C(N)=O)[C@@](C)(C(=O)O)NC(=O)[C@H](Cc2ccccc2)NC1=O` registered an EC50 of 13200 nM.

For the compound `C[C@@H]1NC(=O)[C@H](CC(N)=O)NC(=O)[C@@H]2CCCN2C(=O)[C@H](CCCNC(=N)N)NC(=O)[C@@H](Cc2ccccc2)NC(=O)[C@H](Cc2c[nH]cn2)NC(=O)[C@@H](NC(=O)[C@@H](N)Cc2ccc(O)cc2)CC(=O)NC[C@@H](C(=O)N[C@@H](Cc2ccc(O)cc2)C(N)=O)NC(=O)[C@H](Cc2ccccc2)NC1=O`, the results for the concentration giving a half-maximal response (EC50) (in test [1]; at Melanocortin receptor 4; at Melanocortin receptor 5) were 1000 nM, 7200 nM and 700 nM, respectively.

As for `C[C@@H]1NC(=O)[C@H](CC(N)=O)NC(=O)[C@@H]2CCCN2C(=O)[C@H](CCCN=C(N)N)NC(=O)[C@@H](Cc2ccccc2)NC(=O)[C@H](Cc2c[nH]cn2)NC(=O)[C@@H](NC(=O)[C@@H](N)Cc2ccc(O)cc2)CC(=O)N([C@@H](Cc2ccc(O)cc2)C(N)=O)[C@@](C)(C(=O)O)NC(=O)[C@H](Cc2ccccc2)NC1=O`, the response at Melanocortin receptor 3 was half-maximal at 39200 nM (EC50).

`C[C@@H]1NC(=O)[C@H](CC(N)=O)NC(=O)[C@H](Cc2c[nH]c3ccccc23)NC(=O)[C@H](CCCN=C(N)N)NC(=O)[C@@H](Cc2ccc(-c3ccccc3)cc2)NC(=O)[C@H](Cc2c[nH]cn2)NC(=O)[C@@H](NC(=O)[C@@H](N)Cc2ccc(O)cc2)CC(=O)N([C@@H](Cc2ccc(O)cc2)C(N)=O)[C@@](C)(C(=O)O)NC(=O)[C@H](Cc2ccccc2)NC1=O`: the Selectivity ratio in the test filed under Mus musculus stood at 58. The compound also registered a concentration giving a half-maximal response (EC50) at Melanocortin receptor 3 of 33 nM.

Take `C[C@@H]1NC(=O)[C@H](CC(N)=O)NC(=O)[C@H](Cc2ccc(-c3ccccc3)cc2)NC(=O)[C@H](CCCN=C(N)N)NC(=O)[C@@H](Cc2ccccc2)NC(=O)[C@H](Cc2c[nH]cn2)NC(=O)[C@@H](NC(=O)[C@@H](N)Cc2ccc(O)cc2)CC(=O)N([C@@H](Cc2ccc(O)cc2)C(N)=O)[C@@](C)(C(=O)O)NC(=O)[C@H](Cc2ccccc2)NC1=O`: the Selectivity ratio in the test filed under Mus musculus is 11. Also, on Melanocortin receptor 3, the 50% effective concentration (EC50) stood at 450 nM.

`C[C@@H]1NC(=O)[C@H](CC(N)=O)NC(=O)[C@H](Cc2ccc3ccccc3c2)NC(=O)[C@H](CCCN=C(N)N)NC(=O)[C@@H](Cc2ccccc2)NC(=O)[C@H](Cc2c[nH]cn2)NC(=O)[C@@H](NC(=O)[C@@H](N)Cc2ccc(O)cc2)CC(=O)N([C@@H](Cc2ccc(O)cc2)C(N)=O)[C@@](C)(C(=O)O)NC(=O)[C@H](Cc2ccccc2)NC1=O`: in the test filed under Mus musculus, the Selectivity ratio is 21. At Melanocortin receptor 3, this compound returned an EC50 of 5.56 nM.

With `C[C@@H]1NC(=O)[C@H](CC(N)=O)NC(=O)[C@H](C)NC(=O)[C@H](CCCN=C(N)N)NC(=O)[C@@H](Cc2ccccc2)NC(=O)[C@H](Cc2c[nH]cn2)NC(=O)[C@@H](NC(=O)[C@@H](N)Cc2ccc(O)cc2)CC(=O)N([C@@H](Cc2ccc(O)cc2)C(N)=O)[C@@](C)(C(=O)O)NC(=O)[C@H](Cc2ccccc2)NC1=O`, in the test filed under Mus musculus, the Selectivity ratio stood at 19. The compound further had an EC50 on Melanocortin receptor 3 of 13500 nM.

Take `C[C@@H]1NC(=O)[C@H](CC(N)=O)NC(=O)[C@H](Cc2c[nH]c3ccccc23)NC(=O)[C@H](CCCN=C(N)N)NC(=O)[C@@H](Cc2ccccc2)NC(=O)C2(CCc3ccccc3C2)NC(=O)[C@@H](NC(=O)[C@@H](N)Cc2ccc(O)cc2)CC(=O)NC[C@@H](C(=O)N[C@@H](Cc2ccc(O)cc2)C(N)=O)NC(=O)[C@H](Cc2ccccc2)NC1=O` (mixture of isomers): the results for the 50% effective concentration (EC50) (in test [1]; at Melanocortin receptor 4; at Melanocortin receptor 5) were 690 nM, 115 nM and 440 nM, respectively.

For the compound `C[C@@H]1NC(=O)[C@H](CC(N)=O)NC(=O)[C@H](Cc2ccccc2)NC(=O)[C@H](Cc2ccccc2)NC(=O)[C@H](CCCNC(=N)N)NC(=O)[C@@H](NC(=O)[C@@H](N)Cc2ccc(O)cc2)CSSC[C@@H](C(=O)N[C@@H](Cc2ccc(O)cc2)C(N)=O)NC(=O)[C@H](Cc2ccccc2)NC1=O` (H-YCRFFNAFCY-NH2; disulfide 2-9), the concentration giving a half-maximal response (EC50) on Melanocortin receptor 3 and on Melanocortin receptor 5 was over 100000 nM throughout.

Consider `C[C@@H]1NC(=O)[C@H](CC(N)=O)NC(=O)[C@H](Cc2c[nH]c3ccccc23)NC(=O)[C@H](CCCCN)NC(=O)[C@@H](Cc2ccccc2)NC(=O)[C@H](Cc2c[nH]cn2)NC(=O)[C@@H](NC(=O)[C@@H](N)Cc2ccc(O)cc2)CC(=O)NC[C@@H](C(=O)N[C@@H](Cc2ccc(O)cc2)C(N)=O)NC(=O)[C@H](Cc2ccccc2)NC1=O`, for which the values for the 50% effective concentration (EC50) (in test [1]; at Melanocortin receptor 4; at Melanocortin receptor 5) were 680 nM, 8600 nM and 800 nM, respectively.

For the compound `C[C@@H]1NC(=O)[C@H](CC(N)=O)NC(=O)[C@@H](Cc2ccc3ccccc3c2)NC(=O)[C@H](CCCN=C(N)N)NC(=O)[C@@H](Cc2ccccc2)NC(=O)[C@H](Cc2c[nH]cn2)NC(=O)[C@@H](NC(=O)[C@@H](N)Cc2ccc(O)cc2)CC(=O)N([C@@H](Cc2ccc(O)cc2)C(N)=O)[C@@](C)(C(=O)O)NC(=O)[C@H](Cc2ccccc2)NC1=O`, the Selectivity ratio in the test listed under Mus musculus was 10. This compound registered an EC50 at Melanocortin receptor 3 of 6.5 nM.
